Bioassay records (PubChem)
Most compounds without a hit are left out; they make up all but 4% or so of the library.
CHOP UPR activ – activators of apoptotic arm of unfolded protein response (CHOP); actives 0.34% (n = 330,000); activation, % at 10 µM; CHO-CHOP luciferase reporter, UPR activation, luminescence; percent of tunicamycin response over DMSO baseline;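 active = at 10 µM dose, activation of 40% or more, normalized to positive control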;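 note: 100% = tunicamycin at 10 µg/mL and 0% = DMSO alone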
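assay system = CHO CHOP reporter cells | amount = 500 CHO-CHOP cells per well | buffer or medium = F12 with 10% FBS | incubation = 16-18 h cell attachment, then 6 h compound exposure, 37 °C | detection = luminescence read with Steady-Glo | read-out = percent activation relative to tunicamycin control | controls = tunicamycin high control, DMSO low control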
Granule exo inh – blocks lytic granule exocytosis. TALL-104 LAMP-1 surface exposure, flow cytometry; cells stimulated with thapsigargin and PMA. inhibition, % at 10 µM. actives 0.66% (n = 360,000). AID 651702;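 active = inhibition above about 55%, limit read from the data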
Mdm2-MdmX inh – inhibitors of human Mdm2/MdmX interaction | O15151+Q00987 | SaOS-2 split-luciferase Mdm2/MdmX complementation, luminescence | inhibition, % at 8 µM | actives 3% (n = 330,000);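 active = inhibition of at least 50% at 8 µM in the primary screen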
Target sequence (O15151 whole entry, looked up): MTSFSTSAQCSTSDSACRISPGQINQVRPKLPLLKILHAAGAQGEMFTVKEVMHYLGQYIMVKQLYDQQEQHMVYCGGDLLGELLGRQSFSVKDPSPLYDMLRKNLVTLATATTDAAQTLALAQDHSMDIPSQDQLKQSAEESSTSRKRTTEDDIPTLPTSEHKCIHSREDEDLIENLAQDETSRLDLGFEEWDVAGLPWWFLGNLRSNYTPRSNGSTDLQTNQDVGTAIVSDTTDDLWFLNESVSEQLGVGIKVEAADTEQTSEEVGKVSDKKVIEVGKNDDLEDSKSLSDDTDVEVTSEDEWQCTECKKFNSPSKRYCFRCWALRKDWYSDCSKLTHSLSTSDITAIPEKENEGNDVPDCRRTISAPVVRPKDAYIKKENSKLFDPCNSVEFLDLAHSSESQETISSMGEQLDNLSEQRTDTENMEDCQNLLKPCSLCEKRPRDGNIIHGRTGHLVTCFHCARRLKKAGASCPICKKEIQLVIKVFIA
Target sequence (Q00987 whole entry, looked up): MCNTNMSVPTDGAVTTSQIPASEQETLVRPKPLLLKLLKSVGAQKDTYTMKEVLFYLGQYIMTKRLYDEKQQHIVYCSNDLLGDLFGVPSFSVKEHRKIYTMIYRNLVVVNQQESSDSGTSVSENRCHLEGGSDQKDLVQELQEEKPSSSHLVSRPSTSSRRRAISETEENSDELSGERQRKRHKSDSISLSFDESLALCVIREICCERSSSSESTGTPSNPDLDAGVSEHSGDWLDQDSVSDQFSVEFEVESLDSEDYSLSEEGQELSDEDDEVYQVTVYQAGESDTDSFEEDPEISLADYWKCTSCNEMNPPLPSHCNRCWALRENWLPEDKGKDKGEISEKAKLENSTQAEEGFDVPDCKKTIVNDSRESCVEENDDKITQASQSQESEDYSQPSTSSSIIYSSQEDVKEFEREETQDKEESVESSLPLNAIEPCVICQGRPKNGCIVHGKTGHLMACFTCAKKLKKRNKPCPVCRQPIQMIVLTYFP
XBP1 UPR activ – activators of adaptive arm of unfolded protein response (XBP1) | activation, % at 20 µM | actives 0.33% (n = 330,000) | AID 463104 | CHO-XBP1 luciferase reporter, IRE1-XBP1 UPR activation, luminescence; percent of tunicamycin response, DMSO as zero;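 active = versus positive control, 20 µM dose yields 30% or more activation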;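 note: 100% = tunicamycin at 10 µg/mL and 0% = DMSO only wells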
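Material: CHO-XBP1 cells stably carrying IRE1-XBP1-driven luciferase reporter / Amount: 1000 cells per well / Compound: 20 µM, 1% DMSO / Times: 6 h treatment, 37 °C / Detection: luciferase luminescence / Measure: % activation of reporter signal versus tunicamycin and DMSO controls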
ABHD5 PLIN5 PPI – inhibitors of human ABHD5-perilipin-5 interaction. actives 0.78% (n = 360,000). AID 602281. Q00G26+Q8WTS1. Split G. princeps luciferase complementation, luminescence, 4 h. inhibition, % at 4 µM;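 active = inhibition above the mean inhibition across every tested compound plus 3 SD, cut at about 22% in these data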;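 note: 0% = DMSO only wells and the 100% control is not disclosed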
XBP1 UPR conf – adaptive UPR (XBP1) activation, confirmed; shares compounds with XBP1 UPR activ; CHO-XBP1 IRE1-XBP1 luciferase reporter, luminescence; activation, % at 20 µM; actives 63% (n = 1,000);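 active = reporter signal at least 30% of the positive control's activation in two or more of four replicate wells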;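 note: plate controls were DMSO negative control for no effect and tunicamycin 10 µg/mL positive control for full effect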
* marks the source's active call; other numbers are inactive results; x = no result shown.

SMILES | CHOP UPR activ | Granule exo inh | Mdm2-MdmX inh | XBP1 UPR activ | ABHD5 PLIN5 PPI | XBP1 UPR conf
O=c1cc[nH]c2ccc(Cl)cc12 | 1 | -1 | 7 | 2 | -1 | x
COc1cccc(-c2cc(C(=O)N3CCOCC3)no2)c1 | 0 | -9 | -48 | -4 | -1 | x
O=c1cc(-c2ccsc2)oc2ccccc12 | 5 | 2 | -11 | 3 | 1 | x
N#Cc1c(-c2ccc3c(c2)OCO3)ccn2nc(-c3cccc(C(F)(F)F)c3)nc12 | 14 | 1 | 20 | 53* | 6 | 50*
CCOc1ccc(OCCC(=O)N(CC)CC(=O)Nc2c(F)cccc2F)cc1 | 1 | 4 | -29 | -3 | -1 | x
CC1(C)CC(=O)C(C=Nc2ccc(C(=O)c3ccccc3)cc2N=CC2=C(O)CC(C)(C)CC2=O)=C(O)C1 | 20 | 7 | 23 | 180* | -19 | 268*
Cc1ccc(-n2nnnc2SCC(=O)NC2CCCc3ccccc32)cc1 (centres undefined) | 3 | -3 | 15 | -2 | -1 | x
COc1cnc(-c2ccccn2)nc1Sc1ccc(Cl)cc1 | 8 | -2 | 21 | 32* | -2 | 8
CC1=Nc2ccccc2/C1=C\c1sc(Nc2ccc(C)cc2)nc1O | 4 | 8 | 37 | 33* | 2 | 40*
COC(=O)c1nn(-c2ccccc2)nc1-c1nn(-c2ccccc2)nc1C(=O)OC | 5 | 3 | 29 | 39* | 0 | 18
CCOC(=O)Oc1ccc2oc(C)c(C(=O)OCCOC)c2c1 | 2 | 2 | 12 | 1 | 0 | x
CCCCOC(=O)c1ccc(Nc2ncnc3nc[nH]c23)cc1 | 2 | -2 | 13 | 4 | 6 | x
CCC1(c2ccc(F)cc2)NC(=O)N(CC(=O)Nc2ccc(-c3nc4ccc(C)cc4s3)cc2)C1=O (centres undefined) | 2 | 14 | -103 | 36* | 15 | 32*
O=C1c2ccccc2C(=O)C12OC(c1ccccc1)C1(C(=O)c3ccccc3C1=O)C2c1ccc([N+](=O)[O-])cc1 (centres undefined) | 3 | 1 | 14 | 4 | 0 | x
COCCOC(=O)c1c(C)oc2ccc(OC(=O)c3ccc4c(c3)OCO4)cc12 | 8 | -2 | 32 | 76* | 0 | 0
CC(=O)c1ccc([N+](=O)[O-])c(CS(=O)(=O)c2ccccc2)c1 | -1 | -1 | 18 | -1 | 5 | x
Cc1ccc(C)c(N2CCN(C(=O)CCc3nc(-c4ccc(Cl)cc4)no3)CC2)c1 | 3 | -3 | 12 | 1 | 2 | x
COc1ccc(C(=O)/C=C/c2cccs2)c(OC(=O)c2cccc([N+](=O)[O-])c2)c1 | 8 | -2 | 39 | 42* | -1 | 56*
O=C(COC(=O)CSc1ccc(F)cc1)NCCCc1ccccc1 | 0 | -2 | -12 | 44* | 15 | 0
O=S(=O)(c1ccc2nc(-c3ccccc3)[nH]c2c1)N1CCN(c2ccc(Cl)cc2)CC1 | 20 | 2 | 40 | 90* | -11 | 115*
CCOC(=O)c1[nH]c2ccc(Cl)cc2c1-c1ccccc1 | 8 | -1 | -14 | 2 | -3 | x
CC(=O)Nc1ccc(NC(=O)C(C)OC(=O)/C=C/c2cn(-c3ccccc3)nc2-c2cccnc2)cc1 (centres undefined) | 2 | 1 | 19 | 36* | -5 | 17
Cc1cccc(C)c1OCC(=O)N=Nc1c(O)[nH]c2ccc(Br)cc12 | 1 | -1 | -7 | 24 | -5 | x
O=C(NCC1CCCO1)c1nn2c(C(F)(F)F)cc(-c3cc(Br)cs3)nc2c1Br (centres undefined) | 6 | -11 | 21 | 42* | 0 | 40*
C=CCOc1ccc(/C=N/N2C(=O)C(CC(=O)Nc3ccc(F)cc3F)SC2=NC)cc1 (centres undefined) | 2 | 8 | 9 | 51* | 2 | 81*
COc1ccc(S(=O)(=O)N2c3cc(Cl)ccc3Oc3nc4ccccc4nc32)cc1 | 2 | 2 | 46 | 39* | 8 | 31*
Cc1cc(NCCCN2CCOCC2)n2ncc(-c3ccccc3)c2n1 | 3 | 8 | -44 | 2 | 6 | x
COc1ccc(OC)c(-n2c(SCC(C)=O)nnc2-c2cccc(S(=O)(=O)N(C)C)c2)c1 | 0 | -1 | -1 | -3 | -1 | x
